Measured values as given in ChEMBL document CHEMBL1139875, “Discovery of 4-aminobutyric acid derivatives possessing anticonvulsant and antinociceptive activities: a hybrid pharmacophore approach” (2007).
Calls of active or inactive are those of the source. The rule behind the calls is not given here.

What was measured:
Mus musculus [1] = test: Anticonvulsant activity in Swiss Albino mouse at 300 mg/kg, ip after 0.5 hr by MES test; format: functional, organism-based; design: dose 300 mg/kg
How it was run: (§1)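 Mice (Swiss, 20-25 g) given i.p. doses of 30, 100 and 300 mg/kg under ADD program protocols, three per group, examined at 0.5 and 4 h in MES, scPTZ, scSTY or scPIC seizure tests. Value is the minimum dose protecting half or more of the mice.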

Mus musculus [2] = test: Anticonvulsant activity in Swiss Albino mouse at 300 mg/kg, ip after 4 hrs by MES test; format: functional, organism-based; design: dose 300 mg/kg; how it was run: as §1
Mus musculus [3] = test: Anticonvulsant activity in Swiss Albino mouse at 300 mg/kg, ip after 0.5 hr by scPTZ test; format: functional, organism-based; design: dose 300 mg/kg; how it was run: as §1
Mus musculus [4] = test: Anticonvulsant activity in Swiss Albino mouse at 300 mg/kg, ip after 0.5 hr by scSTY test; format: functional, organism-based; design: dose 300 mg/kg; how it was run: as §1
Mus musculus [5] = test: Anticonvulsant activity in Swiss Albino mouse at 300 mg/kg, ip after 4 hrs by scSTY test; format: functional, organism-based; design: dose 300 mg/kg; how it was run: as §1
Mus musculus [6] = test: Anticonvulsant activity in Swiss Albino mouse at 300 mg/kg, ip after 0.5 hr by scPIC test; format: functional, organism-based; design: dose 300 mg/kg; how it was run: as §1
Mus musculus [7] = test: Anticonvulsant activity in Swiss Albino mouse at 300 mg/kg, ip after 4 hrs by scPIC test; format: functional, organism-based; design: dose 300 mg/kg; how it was run: as §1
Mus musculus [8] = test: Neurotoxicity in Swiss Albino mouse at 300 mg/kg, ip after 0.5 hr by rotarod test; format: functional, organism-based; design: dose 300 mg/kg
How it was run: (§2)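 Swiss mice (20-25 g) are trained on an accelerating rotorod (10 rpm, 3.2 cm rod), then injected i.p. at 30, 100 or 300 mg/kg, with three per group. Neurotoxicity means failure to keep equilibrium for at least 1 min in each of three trials, checked at 0.5 and 4 h. The value reported is the minimum dose affecting half or more of the mice.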

Mus musculus [9] = test: Neurotoxicity in Swiss Albino mouse at 300 mg/kg, ip after 4 hrs by rotarod test; format: functional, organism-based; design: dose 300 mg/kg; how it was run: as §2
Mus musculus [10] = test: Analgesic activity in Swiss Albino mouse assessed as number of acetic acid-induced writhing per 30 min after 100 mg/kg, ip; format: functional; settings: route intraperitoneal
How it was run: (§3)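 Mice in groups of six dosed i.p. at 100 mg/kg, controls receiving 30% v/v PEG 400 in water. Writhing induced by i.p. 0.1 mL of 3% v/v acetic acid 1 h after drug. Writhes (abdominal stretch with at least one hind limb extended) counted over 30 min; % inhibition calculated. Mean ± SEM, Student's t test.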

Mus musculus [11] = test: Analgesic activity in Swiss Albino mouse assessed as inhibition of acetic acid-induced writhing responses at 100 mg/kg, ip; format: functional; settings: route intraperitoneal; how it was run: as §3
Rattus norvegicus [12] = test: Anti-dynamic allodynia effect in Sprague-Dawley rat SNL model assessed as latency to paw withdrawal 100 mg/kg, ip after 0.5 hr; format: functional; settings: route intraperitoneal
How it was run: (§4)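 Left L5 spinal nerve ligation rats, tested preoperatively and 9 days postoperatively, then given 100 mg/kg i.p. (vehicle 30% v/v PEG 400 in water). After 10 min acclimatization, plantar surface of affected paw stroked mildly with a cotton-bud; paw lift response recorded. n = 4; retested 0.5-2.5 h post-dose.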

Rattus norvegicus [13] = test: Anti-dynamic allodynia effect in Sprague-Dawley rat SNL model assessed as latency to paw withdrawal 100 mg/kg, ip after 1 hr; format: functional; settings: route intraperitoneal; how it was run: as §4
Rattus norvegicus [14] = test: Anti-dynamic allodynia effect in Sprague-Dawley rat SNL model assessed as latency to paw withdrawal 100 mg/kg, ip after 1.5 hrs; format: functional; settings: route intraperitoneal; how it was run: as §4
Rattus norvegicus [15] = test: Anti-dynamic allodynia effect in Sprague-Dawley rat SNL model assessed as latency to paw withdrawal 100 mg/kg, ip after 2 hrs; format: functional; settings: route intraperitoneal; how it was run: as §4
Rattus norvegicus [16] = test: Anti-dynamic allodynia effect in Sprague-Dawley rat SNL model assessed as latency to paw withdrawal 100 mg/kg, ip after 2.5 hrs; format: functional; settings: route intraperitoneal; how it was run: as §4
Rattus norvegicus [17] = test: Anti-cold allodynia effect in Sprague-Dawley rat SNL model assessed as duration of paw withdrawal 100 mg/kg, ip after 0.5 hr; format: functional; settings: route intraperitoneal
How it was run: (§5)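 Left L5 spinal nerve ligation under pentobarbital (65 mg/kg i.p.). Allodynic rats dosed i.p. 100 mg/kg, vehicle 30% v/v PEG 400 in water. Acetone (100-200 µL) misted onto midplantar affected paw after 10 min acclimatization; paw withdrawal duration, mean of three samples at least 3 min apart; n = 4 rats.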

Rattus norvegicus [18] = test: Anti-cold allodynia effect in Sprague-Dawley rat SNL model assessed as duration of paw withdrawal 100 mg/kg, ip after 1 hrs; format: functional; settings: route intraperitoneal; how it was run: as §5
Rattus norvegicus [19] = test: Anti-cold allodynia effect in Sprague-Dawley rat SNL model assessed as duration of paw withdrawal 100 mg/kg, ip after 1.5 hrs; format: functional; settings: route intraperitoneal; how it was run: as §5
Rattus norvegicus [20] = test: Anti-cold allodynia effect in Sprague-Dawley rat SNL model assessed as duration of paw withdrawal 100 mg/kg, ip after 2 hrs; format: functional; settings: route intraperitoneal; how it was run: as §5
Rattus norvegicus [21] = test: Anti-cold allodynia effect in Sprague-Dawley rat SNL model assessed as duration of paw withdrawal 100 mg/kg, ip after 2.5 hrs; format: functional; settings: route intraperitoneal; how it was run: as §5
Rattus norvegicus [22] = test: Antihyperalgesic effects in Sprague-Dawley rat CCI model assessed as duration of paw withdrawal at 100 mg/kg, ip after 0.5 hr; format: functional; settings: route intraperitoneal
Rattus norvegicus [23] = test: Antihyperalgesic effects in Sprague-Dawley rat CCI model assessed as duration of paw withdrawal at 100 mg/kg, ip after 1 hr; format: functional; settings: route intraperitoneal
Rattus norvegicus [24] = test: Antihyperalgesic effects in Sprague-Dawley rat CCI model assessed as duration of paw withdrawal at 100 mg/kg, ip after 1.5 hrs; format: functional; settings: route intraperitoneal
Rattus norvegicus [25] = test: Antihyperalgesic effects in Sprague-Dawley rat CCI model assessed as duration of paw withdrawal at 100 mg/kg, ip after 2 hrs; format: functional; settings: route intraperitoneal
Rattus norvegicus [26] = test: Antihyperalgesic effects in Sprague-Dawley rat CCI model assessed as duration of paw withdrawal at 100 mg/kg, ip after 2.5 hrs; format: functional; settings: route intraperitoneal
Rattus norvegicus [27] = test: Antihyperalgesic effects in Sprague-Dawley rat SNL model assessed as duration of paw withdrawal at 100 mg/kg, ip after 0.5 hr, ip; format: functional; settings: route intraperitoneal
How it was run: (§6)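 L5 SNL rats (n = 4), dosed 100 mg/kg i.p. (vehicle 30% v/v PEG 400 in water). Pin-prick to midplantar ipsilateral left hindpaw; withdrawal duration, mean of three responses; ≥2 s defined abnormal. Mean ± SEM; one-way ANOVA with Bonferroni versus predrug.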

Rattus norvegicus [28] = test: Antihyperalgesic effects in Sprague-Dawley rat SNL model assessed as duration of paw withdrawal at 100 mg/kg, ip after 1 hr, ip; format: functional; settings: route intraperitoneal; how it was run: as §6
Rattus norvegicus [29] = test: Antihyperalgesic effects in Sprague-Dawley rat SNL model assessed as duration of paw withdrawal at 100 mg/kg, ip after 1.5 hrs, ip; format: functional; settings: route intraperitoneal; how it was run: as §6
Rattus norvegicus [30] = test: Antihyperalgesic effects in Sprague-Dawley rat SNL model assessed as duration of paw withdrawal at 100 mg/kg, ip after 2 hrs, ip; format: functional; settings: route intraperitoneal; how it was run: as §6
Rattus norvegicus [31] = test: Antihyperalgesic effects in Sprague-Dawley rat SNL model assessed as duration of paw withdrawal at 100 mg/kg, ip after 2.5 hrs, ip; format: functional; settings: route intraperitoneal; how it was run: as §6

For O=C(O)CCCNC(=O)NN=C1CCCC1, the Activity (Mus musculus [1]) was “inactive”, the Activity (Mus musculus [2]) was “Active” and the Activity (Mus musculus [3]) was “inactive”. The Activity (Mus musculus [4]) was “inactive”, the Activity (Mus musculus [5]) was “inactive” and the Activity (Mus musculus [6]) was “inactive”. The Activity (Mus musculus [7]) was “inactive”, the Activity (Mus musculus [8]) was “Active” and the Activity (Mus musculus [9]) was “Active”. It also gave an Activity (Mus musculus [10]) of 18, an inhibition in vivo at 100 mg/kg (Mus musculus [11]) of 90% and an Activity (Rattus norvegicus [12]) of 5.7 s. It also gave an Activity (Rattus norvegicus [13]) of 6.6 s, an Activity (Rattus norvegicus [14]) of 7.8 s and an Activity (Rattus norvegicus [15]) of 10.3 s. For the same compound, the Activity (Rattus norvegicus [16]) was 10.92 s, the Activity (Rattus norvegicus [17]) was 12 s and the Activity (Rattus norvegicus [18]) was 11.2 s. The Activity (Rattus norvegicus [19]) was 10.9 s, the Activity (Rattus norvegicus [20]) was 11 s and the Activity (Rattus norvegicus [21]) was 1.9 s. For the same compound, the Activity (Rattus norvegicus [22]) was 32.1 s, the Activity (Rattus norvegicus [23]) was 30.7 s and the Activity (Rattus norvegicus [24]) was 17.7 s. The Activity (Rattus norvegicus [25]) was 22.8 s, the Activity (Rattus norvegicus [26]) was 25.3 s and the Activity (Rattus norvegicus [27]) was 5.3 s. For the same compound, the Activity (Rattus norvegicus [28]) was 9.9 s, the Activity (Rattus norvegicus [29]) was 5.1 s and the Activity (Rattus norvegicus [30]) was 9.6 s. It also gave an Activity (Rattus norvegicus [31]) of 8.6 s.
